# Screening data from PubChem BioAssay.
# Shown are actives, neighbours in structure and some others; about 2.3% of the full set was active somewhere.
# TRPC4 potent: TRPC4 (mouse) allosteric potentiation; HEK293 TRPC4beta/mu-opioid, DAMGO EC20, Fluo-4 Ca2+ flux; active compounds read high; Q9QUQ5; 0.42% of 310,000 active; B-score at 10 µM;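 active means B-score of calcium response area above 5 SD of library B-scores, with initial fluorescence ratio within 5 SD of library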
# TRPC6 inhibitor: mouse TRPC6 channel inhibition; Q61143; HEK293-TRPC6, membrane potential dye, ACh-evoked depolarization; active compounds read low; B-score at 10 µM; 1.1% of 310,000 active; AID 2553;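 active means B-score under library mean minus 3 SD, initial fluorescence not abnormally high, positive integrated signal ratio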;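 further: B-score derived from integrated fluorescence ratio over the kinetic read; more negative B-score means stronger inhibition of depolarization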
# Target sequence (Q61143 whole entry, looked up): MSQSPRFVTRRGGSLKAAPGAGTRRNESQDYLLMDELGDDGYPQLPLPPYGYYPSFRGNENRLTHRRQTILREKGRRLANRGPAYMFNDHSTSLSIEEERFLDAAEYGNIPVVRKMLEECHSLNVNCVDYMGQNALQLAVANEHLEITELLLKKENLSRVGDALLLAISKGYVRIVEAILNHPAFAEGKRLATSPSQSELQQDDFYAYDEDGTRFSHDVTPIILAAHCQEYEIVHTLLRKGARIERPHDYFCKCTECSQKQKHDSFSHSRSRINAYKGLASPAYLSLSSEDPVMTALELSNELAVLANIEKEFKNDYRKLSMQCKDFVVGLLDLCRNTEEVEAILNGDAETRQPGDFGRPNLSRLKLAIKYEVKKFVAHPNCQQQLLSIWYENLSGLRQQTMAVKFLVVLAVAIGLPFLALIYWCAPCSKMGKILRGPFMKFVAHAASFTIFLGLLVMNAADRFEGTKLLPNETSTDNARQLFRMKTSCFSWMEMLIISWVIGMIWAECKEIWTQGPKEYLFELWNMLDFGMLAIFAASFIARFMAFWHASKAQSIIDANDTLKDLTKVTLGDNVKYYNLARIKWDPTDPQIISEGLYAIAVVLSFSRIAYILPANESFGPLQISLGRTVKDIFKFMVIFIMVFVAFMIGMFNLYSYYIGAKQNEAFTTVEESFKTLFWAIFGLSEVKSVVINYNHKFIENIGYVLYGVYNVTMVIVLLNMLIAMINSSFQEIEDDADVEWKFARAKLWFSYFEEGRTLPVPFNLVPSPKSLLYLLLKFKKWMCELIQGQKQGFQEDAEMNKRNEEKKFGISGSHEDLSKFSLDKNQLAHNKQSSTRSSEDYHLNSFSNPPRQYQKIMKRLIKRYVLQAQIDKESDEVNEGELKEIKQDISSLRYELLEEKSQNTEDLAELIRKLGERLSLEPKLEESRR
# TRPC4 act: activators of mouse TRPC4 channel; Q9QUQ5; B-score at 10 µM; 0.49% of 310,000 active; AID 2237; HEK293 TRPC4beta/mu-opioid, Fluo4 calcium fluorescence; active compounds read high;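 active means B-score above 5 SD of library B-scores, and initial fluorescence ratio not above library mean plus 5 SD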;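 further: positive B-score marks a calcium rise read as TRPC4 activation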
#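 Technique: kinetic Fluo4 calcium fluorescence; Test system: TRPC4beta and mu-opioid receptor HEK293 stable cells; Measure: B-scored integrated calcium fluorescence ratio; Benchmarks: low control buffer alone, high control maximal DAMGO; Schedule: 45 min room-temperature Fluo4 loading, 110 s read.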
# TRPC4 block: inhibitors of mouse TRPC4 channel | HEK293 TRPC4beta/mu-opioid, DAMGO-evoked Fluo4 calcium flux; active compounds read low | B-score at 10 µM | 0.39% of 300,000 active;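 active means B-score over 3 SD under the library average, no early fluorescence shift, positive overall ratio signal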
#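 test system = HEK293 cells with stable TRPC4beta plus mu-opioid receptor expression | detection = Fluo4 Ca2+ flux fluorescence | read-out = integrated fluorescence ratio relative to baseline, converted to per-well B score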
# TRPC6 act: mouse TRPC6 channel activation; Q61143; HEK293-TRPC6 membrane potential dye fluorescence; active compounds read high; 0.13% of 310,000 active; B-score at 10 µM;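 active means B-score of the integrated fluorescence ratio above library mean plus 3 SD, and starting fluorescence ratio within library mean plus 5 SD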;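 further: higher score means more depolarization so channel activation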
# TRPC4 sel inh 2: second check of whether TRPC6 inhibitors also affect mouse TRPC4; HEK293 TRPC4/MOR, membrane potential dye fluorescence; channel activated by saturating DAMGO dose; shares compounds with TRPC6 inhibitor; 42% of 920 active; inhibition, % at 10 µM;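 active means compounds whose fluorescence signal differed from control wells by over 3 SD, either direction, in both duplicate plates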
# TRPC4 spec: selectivity of TRPC6 inhibitors: effect on mouse TRPC4 | shares compounds with TRPC6 inhibitor | HEK293 TRPC4/mu-opioid, membrane potential fluorescence | activity change, negative = inhibition, % at 10 µM | 61% of 920 active | AID 2777;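 active means rise or fall in signal beyond 3 SD of buffer-only wells in both replicate plates, either sign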;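 further: integrated kinetic ratio of fluorescence range over baseline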
# HEK293 MPD ctr 2-1: parental HEK293 nonspecific activity of TRPC6 inhibitors, second screen; shares compounds with TRPC6 inhibitor; parental HEK293 membrane potential dye fluorescence; maximal acetylcholine challenge after compound addition; signal change vs control, % at 10 µM; 31% of 920 active; AID 2779;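 active means membrane potential signal moving either way by over 3 SD of the maximum-effect control, in both duplicate plates, meaning non-specific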
# HEK293 MPD ctr-1: counter-screen for TRPC6 inhibitors: effect in parental HEK293 cells | shares compounds with TRPC6 inhibitor | parental HEK293 membrane potential dye fluorescence | membrane potential signal change, % at 10 µM | 60% of 920 active | AID 2780;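 active means membrane potential signal shifting up or down by more than 3 SD of buffer-only wells, on both duplicate plates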
# HEK293 MPD ctr-2: checks TRPC6 modulator effects in parental HEK293 cells | shares compounds with TRPC6 inhibitor | membrane potential dye fluorescence | membrane potential signal change, % at 10 µM | 51% of 2,400 active | AID 488924;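 active means membrane potential signal moves up or down beyond 5 SD from buffer-only wells, on both duplicate plates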
# HEK293 MPD ctr 2-2: parental HEK293 nonspecific activity of TRPC6 modulators, second screen. shares compounds with TRPC6 inhibitor. membrane potential dye fluorescence; after compound, maximal acetylcholine stimulation. inhibition, % at 10 µM. 14% of 2,400 active. AID 488926;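 active means membrane potential signal drops by more than 5 SD from the mean control signal, in both duplicate plates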
# TRPC4/MOR mod: mouse TRPC4 off-target activity of TRPC6 modulators. shares compounds with TRPC6 inhibitor. HEK293 TRPC4/mu-opioid, membrane potential fluorescence. percent change from control (negative = decrease, positive = increase), % at 10 µM. 69% of 2,400 active. AID 488927;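 active means membrane potential signal moved up or down beyond 5 SD of buffer control wells, in both duplicate plates, actives on both sides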
# TRPC4 ctr inh 2: second check of whether TRPC6 modulators also affect mouse TRPC4. shares compounds with TRPC6 inhibitor. 55% of 2,400 active. inhibition, % at 10 µM. HEK293 TRPC4/mu-opioid, membrane potential dye fluorescence; stimulated with maximal-effect DAMGO;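 active means drop in membrane potential signal beyond 5 SD of the control wells in both duplicate plates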;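 further: TRPC4 counter screen for TRPC6 hits run under conditions tuned for TRPC6 not TRPC4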
# TRPC6 inh conf: confirmation of mouse TRPC6 inhibitors; AID 488960; 43% of 3,300 active; shares compounds with TRPC6 inhibitor; inhibition, % at 10 µM; HEK293-TRPC6, membrane potential dye, ACh-evoked depolarization;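 active means fluorescence ratio falls more than 5 SD below the full-stimulation control mean, in both duplicate runs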;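 further: integrated fluorescence ratio of peak minus minimum over baseline after agonist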
# TRPC6 act confirm: confirmation of mouse TRPC6 activators | shares compounds with TRPC6 inhibitor | HEK293-TRPC6 membrane potential dye fluorescence, FDSS | activation, % at 10 µM | 11% of 2,800 active | AID 488961;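 active means ratio signal rise beyond 5 SD above unstimulated control wells' mean, seen in both duplicate runs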
# Hits are given with their value; - = inactive; . = no result shown.
SMILES,TRPC4 potent,TRPC6 inhibitor,TRPC4 act,TRPC4 block,TRPC6 act,HEK293 MPD ctr-2,HEK293 MPD ctr 2-2,TRPC4/MOR mod,TRPC4 ctr inh 2,TRPC6 inh conf,TRPC6 act confirm,others
Cc1cc(N2CCOCC2)nc2ccc(NC(=O)CCC(=O)N3CCCC(C)C3)cc12 (configuration not stated),-,-6,-,-,-,-68%,-,-18%,36%,-,-,
Cc1ccsc1C(=O)Nc1ccccc1N1CCOCC1,-,-,-,-,-,.,.,.,.,.,.,
CCNc1c2c(nc3ccccc13)CC(C)(C)CC2=O,-,-7.84,-,-,-,.,.,.,.,-,-,TRPC4 sel inh 2=65.0%;TRPC4 spec=-;HEK293 MPD ctr 2-1=-;HEK293 MPD ctr-1=-138.0%
Cc1cc(N2CCN(S(=O)(=O)c3ccccc3)CC2)c2ccccc2n1,-,-8.9,-,-,-,-187.0%,-,-31.0%,68.5%,48.0%,-,
CCOC(=O)c1sc(NC(=O)c2cc(-c3ccc(C)cc3)nc3ccccc23)c(C#N)c1C,-,-,-,-,-,.,.,.,.,.,.,
COc1ccc([N+](=O)[O-])cc1C(=O)NCCOc1ccc(Cl)cc1,-,-,-,-,-,.,.,.,.,.,.,
CN(C)CCCNc1cc(-c2ccccc2)nc2cc(-c3cccc(F)c3)nn12,-,-5.12,-,-,-,-,-,-11.0%,49.5%,46.5%,-,
COc1cccc(CC2(CO)CCN(Cc3cnc(N4CCOCC4)s3)CC2)c1,-,-,-,-,-,.,.,.,.,.,.,
Cc1ccc(N2CC(C(=O)N3CCN(Cc4ccc5c(c4)OCO5)CC3)CC2=O)cc1 (configuration not stated),-,-,-,-,-,.,.,.,.,.,.,
CC(C)(C)NCc1cc(Cl)ccc1OCc1cccs1,-,-8,-,-,-,.,.,.,.,108%,.,TRPC4 sel inh 2=40%;TRPC4 spec=58%;HEK293 MPD ctr 2-1=30%;HEK293 MPD ctr-1=32%
CC(=O)c1cccc(NC(=O)c2cc3nc(C)cc(C)n3n2)c1,-,-5.1,-,-,-,-,-,-,-,-,-,
COc1ccc(-c2cc(C(F)(F)F)n3nc(C(=O)N4CCN(C(=O)c5ccco5)CC4)cc3n2)cc1,-,-,-,-,-,.,.,.,.,.,.,
OCCCNc1ncnc2sc3c(c12)CCN(Cc1ccccc1)C3,-,-6,-,-,-,-137%,-,-38%,-,-,-,
Cc1cc(N2CCN(c3ccc(F)cc3)CC2)nc2cc(O)ccc12,-,-6.27,-,-,-,-60.5%,-,-11.0%,35.5%,-,-,
COc1ccc(NC(=O)CSc2nc3ccccc3c(=O)n2CCCN2CCC(C)CC2)c(OC)c1,-,-9.2,-,-,-,.,.,.,.,57%,-,TRPC4 sel inh 2=22%;TRPC4 spec=-;HEK293 MPD ctr 2-1=-;HEK293 MPD ctr-1=5.8%
O=C(c1cccs1)N1CCN(c2ncc(C(F)(F)F)cc2Cl)CC1,-,-,-,-,-,.,.,.,.,.,.,
CCCn1c(=N)c(C(=O)NC2CCCC2)cc2c(=O)n3cccc(C)c3nc21,-,-6.84,-,-,-,.,.,.,.,78.1%,-,TRPC4 sel inh 2=62.5%;TRPC4 spec=-14.0%;HEK293 MPD ctr 2-1=-32.5%;HEK293 MPD ctr-1=-170.5%
O=C(NC1=NCCS1)c1ccc([N+](=O)[O-])cc1Cl,-,-,-,-,-,.,.,.,.,.,.,
O=C(O)c1cccc(-c2ccc(/C=N/Nc3ccc([N+](=O)[O-])cc3)o2)c1,-,-,-,-,-,.,.,.,.,.,.,
COc1cccc(CN(C)C(=O)CSc2nc3ccccc3[nH]2)c1OC,-,-,-,-,-,.,.,.,.,.,.,
COc1ccc(OCc2cc(C(=O)NC(C)Cn3cncn3)no2)c(Cl)c1 (configuration not stated),-,-,-,-,-,.,.,.,.,.,.,
CC1(C)CC(NC(=O)c2ccc(Cl)c(S(=O)(=O)N(Cc3ccccc3)c3ccccc3)c2)CC(C)(C)N1,-,-,-,-,-,.,.,.,.,.,.,
CC(C)CCN1C(=O)CCC1(C)C(=O)NC1CCCCCC1 (configuration not stated),-,-5.8,-,-,-,128%,-,26%,-,-,.,
CC(C)(C)NC(=O)c1ccccc1-c1nc(-c2ccccc2Cl)no1,-,-,-,-,-,.,.,.,.,.,.,
Cc1onc(-c2c(F)cccc2Cl)c1C(=O)Nc1c(C)n(C)n(-c2ccccc2)c1=O,-,-,-,-,-,.,.,.,.,.,.,
SMILES,TRPC4 potent,TRPC6 inhibitor,TRPC4 act,TRPC4 block,TRPC6 act,HEK293 MPD ctr-2,HEK293 MPD ctr 2-2,TRPC4/MOR mod,TRPC4 ctr inh 2,TRPC6 inh conf,TRPC6 act confirm,others
O=c1cc(CNc2ccc(Br)cc2)nc2sccn12,-,-7,-,-,-,-,-,-,-,-,-,
Cc1cc(C)n(C(=O)CNC(=O)c2cccc(Br)c2)n1,-,-5.82,-,-,-,-,-,-,-,-,-,
O=C(CNC(=O)c1ccco1)OCC(=O)c1ccc(Br)cc1,-,-5.33,-,-,-,-,-,-,-,-,-,
CC(C)[C@H](NC(=O)N1CCn2c1nc1ccccc12)C(=O)N1CCCCC1,-,-,-,-,-,.,.,.,.,.,.,
CCCCCCOC(=O)c1ccc(N)cc1,-,-5.55,-,-,-,-,-,-,33.5%,-,-,
O=C(NC1CCCC1)C(c1ccccc1)N(Cc1ccccc1)C(=O)c1csnn1 (configuration not stated),-,-,-,-,-,.,.,.,.,.,.,
Cn1c(=O)c(=O)n(C)c2cc(S(=O)(=O)CCC(=O)Nc3c(F)c(F)c(F)c(F)c3F)ccc21,-,-,-,-,-,.,.,.,.,.,.,
O=C(COc1ccc(Cl)cc1Cl)Nc1ccc(CN2CCCCC2)cc1,-,-5.3,-,-,-,194%,-,34%,54%,-,.,
Fc1cccc(NCc2cn3ccccc3n2)c1,-,-5.48,-,-,-,-,-,-,-,-,-,
O=C(Nc1nnc(C2=COCCO2)o1)c1cccc([N+](=O)[O-])c1,-,-,-,-,-,.,.,.,.,.,.,
